Source: ChEMBL document CHEMBL1126550, “Nanomolar-affinity, non-peptide oxytocin receptor antagonists” (J Med Chem, 1993)

Assays:
Vasopressin V2 receptor = Vasopressin V2 receptor (Rattus norvegicus, UniProt Q00788); test: Inhibition of radioligand [3H]-AVP binding to the vasopressin V2 receptor in rat kidney tissue
In short: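 [3H]AVP (80–90 Ci/mmol) at 2 nM competed on crude membranes from male rat kidney medulla (V2 sites). Equilibrium 30 min at 30 °C in 100 mM Tris-HCl, 5 mM MgCl2, 0.1% BSA, 50 μM PMSF, 50 μg/mL bacitracin, pH 8.0. Nonspecific binding with 10 μM unlabeled AVP. Glass-fiber filtration. IC50 by linear regression of % inhibition vs log concentration, seven concentrations.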

Oxytocin receptor = target: T1, Oxytocin receptor (Rattus norvegicus, UniProt P70536); test: Inhibition of radioligand [3H]oxytocin binding at the oxytocin (OT) receptor in rat uterine tissue
T1 sequence (P70536 whole entry): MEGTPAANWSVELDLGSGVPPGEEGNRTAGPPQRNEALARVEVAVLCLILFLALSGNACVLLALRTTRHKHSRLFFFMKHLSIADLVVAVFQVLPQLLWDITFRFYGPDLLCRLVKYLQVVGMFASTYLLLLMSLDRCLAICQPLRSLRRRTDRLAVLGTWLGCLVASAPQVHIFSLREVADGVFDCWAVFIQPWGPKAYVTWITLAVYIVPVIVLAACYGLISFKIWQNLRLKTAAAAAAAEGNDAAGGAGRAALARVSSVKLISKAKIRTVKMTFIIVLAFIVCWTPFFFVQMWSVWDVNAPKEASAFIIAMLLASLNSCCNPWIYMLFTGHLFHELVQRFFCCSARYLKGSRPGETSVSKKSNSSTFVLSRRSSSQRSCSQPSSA
In short: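 Uteri taken from rats given diethylstilbestrol dipropionate (0.3 mg/kg ip, 18–24 h before), crude membranes. 1 nM [3H]OT (30–60 Ci/mmol), equilibrium 60 min at 22 °C in 50 mM Tris-HCl, 5 mM MgCl2, 0.1% BSA, pH 7.4. Nonspecific binding with 1 mM unlabeled OT. Filtered on glass fiber. Initial single-concentration screen, then IC50 from seven concentrations by linear regression.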

Vasopressin V1 receptor = Vasopressin V1 receptor (Rattus norvegicus, UniProt P48974+P30560); test: Inhibition of radioligand [3H]AVP binding to the vasopressin V1 receptor in rat liver tissue
In short: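 Crude membranes from male rat liver (V1 sites) competed with 1 nM [3H]AVP (80–90 Ci/mmol). Equilibrium 30 min, 30 °C, buffer 100 mM Tris-HCl, 5 mM MgCl2, 0.1% BSA, 50 μM PMSF, 50 μg/mL bacitracin, pH 8.0. 10 μM unlabeled AVP for nonspecific binding. Filtration through glass-fiber filters. IC50 from linear regression over seven concentrations.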

Sequence of Vasopressin V2 receptor (Q00788 whole entry): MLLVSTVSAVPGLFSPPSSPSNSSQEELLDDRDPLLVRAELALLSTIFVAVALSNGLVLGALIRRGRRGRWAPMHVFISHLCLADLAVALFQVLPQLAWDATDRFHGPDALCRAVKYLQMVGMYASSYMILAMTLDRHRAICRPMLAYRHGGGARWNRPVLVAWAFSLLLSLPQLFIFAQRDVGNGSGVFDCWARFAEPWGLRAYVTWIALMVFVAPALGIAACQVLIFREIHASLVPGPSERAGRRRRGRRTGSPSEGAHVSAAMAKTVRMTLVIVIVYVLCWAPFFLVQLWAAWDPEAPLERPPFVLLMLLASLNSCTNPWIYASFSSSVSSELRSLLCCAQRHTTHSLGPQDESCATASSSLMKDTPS

SMILES	IC50 (Vasopressin V2 receptor) [µM]	IC50 (Oxytocin receptor) [nM]	IC50 (Vasopressin V1 receptor) [nM]
CC1(C)[C@@H]2CC[C@@]1(CS(=O)(=O)N1CCC3(C=Cc4ccccc43)CC1)[C@@](O)(CNC(=O)Cc1c[nH]cn1)C2	> 3	45	> 300
CC1(C)[C@@H]2CC[C@@]1(CS(=O)(=O)N1CCC3(C=Cc4ccccc43)CC1)[C@@](O)(CNC(=O)Cc1ccccn1)C2	4.7	81	830
CC1(C)[C@@H]2CC[C@@]1(CS(=O)(=O)N1CCC3(C=Cc4ccccc43)CC1)[C@@](O)(CNC(=O)c1ccccn1)C2	3.6	180	1100
CC1(C)[C@@H]2CC[C@@]1(CS(=O)(=O)N1CCC3(C=Cc4ccccc43)CC1)C1(CNC(=O)O1)C2 (some centres not stated)	> 10	> 1000	> 10000
CC1(C)[C@@H]2CC[C@@]1(CS(=O)(=O)N1CCC3(C=Cc4ccccc43)CC1)[C@@](O)(CNC(=O)C(N)CCS(C)(=O)=O)C2 (some centres not stated)	9.2	110	3700
CC1(C)[C@@H]2CC[C@@]1(CS(=O)(=O)N1CCC3(CCc4ccccc43)CC1)[C@](O)(CNC(=O)C(N)CS(C)(=O)=O)C2 (some centres not stated)	3	40	1100
CC1(C)[C@@H]2CC[C@@]1(CS(=O)(=O)N1CCC3(C=Cc4ccccc43)CC1)[C@](O)(CN)C2	100	10000	100000
CC1(C)[C@@H]2CC[C@@]1(CS(=O)(=O)N1CCC3(C=Cc4ccccc43)CC1)[C@@](O)(CNC(=O)C1CCCNC1)C2 (some centres not stated)	5.1	110	> 300
CC1(C)[C@@H]2CC[C@@]1(CS(=O)(=O)N1CCC3(C=Cc4ccccc43)CC1)[C@@](O)(CCNC(=O)c1ccncc1)C2	> 1	79	> 1000
CC1(C)[C@@H]2CC[C@@]1(CS(=O)(=O)N1CCC3(C=Cc4ccccc43)CC1)[C@@](O)(CNC(=O)NC1CCCCC1)C2	18	170	950
CCC(C)(C)C(=O)NCC[C@@]1(O)C[C@H]2CC[C@]1(CS(=O)(=O)N1CCC3(C=Cc4ccccc43)CC1)C2(C)C	13	45	2300
CC1(C)[C@@H]2CC[C@@]1(CS(=O)(=O)N1CCC3(C=Cc4ccccc43)CC1)[C@@](O)(CC(=O)O)C2	70	800	78000
CC1(C)[C@@H]2CC[C@@]1(CS(=O)(=O)N1CCC3(C=Cc4ccccc43)CC1)/C(=N\O)C2	> 10	650	10000
CC(=O)NCC[C@@]1(O)C[C@H]2CC[C@]1(CS(=O)(=O)N1CCC3(C=Cc4ccccc43)CC1)C2(C)C	30	150	2700
CC1(C)[C@@H]2CC[C@@]1(CS(=O)(=O)N1CCC3(CCc4ccccc43)CC1)[C@@H](NC(=O)NC1CN3CCC1CC3)C2 (single isomer, unassigned; isomer A)	8.7	47	1700
CC1(C)[C@@H]2CC[C@@]1(CS(=O)(=O)N1CCC3(CCc4ccccc43)CC1)[C@@H](NC(=O)NC1CN3CCC1CC3)C2 (single isomer, unassigned; isomer B)	11	37	2100

Second part, the molecule after the results:

IC50 (Vasopressin V2 receptor) [µM]	IC50 (Oxytocin receptor) [nM]	IC50 (Vasopressin V1 receptor) [nM]	SMILES
1.8	6.3	490	CC1(C)[C@@H]2CC[C@@]1(CS(=O)(=O)N1CCC3(CCc4ccccc43)CC1)[C@@H](NC(=O)[C@H](CCC(N)=O)NC(=O)CCN)C2
> 3	150	> 3000	Cc1[nH]cnc1C(=O)N[C@H]1C[C@H]2CC[C@]1(CS(=O)(=O)N1CCC3(CCc4ccccc43)CC1)C2(C)C
3.2	20	500	CC1(C)[C@@H]2CC[C@@]1(CS(=O)(=O)N1CCC3(CCc4ccccc43)CC1)[C@@H](N1C(=O)C3CC(O)CN3C1=O)C2 (some centres not stated)
> 10	6500	> 10000	CC1(C)[C@@H]2CC[C@@]1(CS(=O)(=O)N1CCC3(CCc4ccccc43)CC1)[C@H](N)C2
0.66	2.6	110	CC1(C)[C@@H]2CC[C@@]1(CS(=O)(=O)N1CCC3(CCc4ccccc43)CC1)[C@@H](N1C(=O)NC(CCS(C)(=O)=O)C1=O)C2 (some centres not stated)
0.28	1.2	440	CC1(C)[C@@H]2CC[C@@]1(CS(=O)(=O)N1CCC3(CCc4ccccc43)CC1)[C@@H](NC(=O)C(CCS(C)(=O)=O)NC(=O)Cc1c[nH]cn1)C2 (some centres not stated)
> 10	190	> 1000	CC1(C)[C@@H]2CC[C@@]1(CS(=O)(=O)N1CCC3(CCc4ccccc43)CC1)[C@@H](NC(=O)c1ccncc1)C2
> 10	30000	> 10000	CC1(C)[C@@H]2CC[C@@]1(CS(=O)(=O)N1CCC3(CCc4ccccc43)CC1)[C@@H](N)C2
> 10	12000	> 10000	CC1(C)[C@@H]2CC[C@@]1(CS(=O)(=O)N1CCC3(CCc4ccccc43)CC1)[C@@H](NC(=O)C[C@]13C[C@H]4C[C@H](C[C@H](C4)C1)C3)C2
> 3	10000	> 3000	CC1(C)[C@H]2CC[C@]1(CS(=O)(=O)N1CCC3(CCc4ccccc43)CC1)[C@@H](NC(=O)Cc1c[nH]cn1)C2
1.9	16	700	CC1(C)[C@@H]2CC[C@@]1(CS(=O)(=O)N1CCC3(CCc4ccccc43)CC1)[C@@H](NC(=O)N(CCc1c[nH]cn1)CCS(C)(=O)=O)C2
0.49	0.7	1200	Cn1cnc(CC(=O)NC(CCS(C)(=O)=O)C(=O)N[C@H]2C[C@H]3CC[C@]2(CS(=O)(=O)N2CCC4(CCc5ccccc54)CC2)C3(C)C)c1 (some centres not stated)
5.2	30	710	CC1(C)[C@@H]2CC[C@@]1(CS(=O)(=O)N1CCC3(CCc4ccccc43)CC1)[C@@H](NC(=O)CCC1CCCNC1)C2 (some centres not stated)
> 0.3	2.3	> 300	Cn1cncc1CC(=O)N[C@@H](CCC(N)=O)C(=O)N[C@H]1C[C@H]2CC[C@]1(CS(=O)(=O)N1CCC3(CCc4ccccc43)CC1)C2(C)C
13	240	16000	CCOC(=O)CCC(=O)N[C@H]1C[C@H]2CC[C@]1(CS(=O)(=O)N1CCC3(CCc4ccccc43)CC1)C2(C)C
14	68	4700	CC1(C)[C@@H]2CC[C@@]1(CS(=O)(=O)N1CCC3(CCc4ccccc43)CC1)[C@@H](NC(=O)NCCc1c[nH]cn1)C2
> 10	650	10000	CC1(C)[C@@H]2CC[C@@]1(CS(=O)(=O)N1CCC3(CCc4ccccc43)CC1)[C@@H](NC(=O)C1CCCCC1)C2
46	250	2700	CC1(C)[C@@H]2CC[C@@]1(CS(=O)(=O)N1CCC3(CCc4ccccc43)CC1)[C@@H](NC(=O)Cc1ccccc1)C2
4.4	49	2000	CC1(C)[C@@H]2CC[C@@]1(CS(=O)(=O)N1CCC3(CCc4ccccc43)CC1)[C@@H](N1C(=O)CN(Cc3nn[nH]n3)C1=O)C2
1.5	15	580	CC1(C)[C@@H]2CC[C@@]1(CS(=O)(=O)N1CCC3(CCc4ccccc43)CC1)[C@@H](N1C(=O)NC(Cc3c[nH]cn3)C1=O)C2 (mixture of isomers)
2	16	600	CC1(C)[C@@H]2CC[C@@]1(CS(=O)(=O)N1CCC3(CCc4ccccc43)CC1)[C@@H](N1C(=O)NC(Cc3c[nH]cn3)C1=O)C2 (single isomer, unassigned; isomer A)
3.3	11	2200	CC1(C)[C@@H]2CC[C@@]1(CS(=O)(=O)N1CCC3(CCc4ccccc43)CC1)[C@@H](NC(=O)C(CCS(C)(=O)=O)c1c[nH]cn1)C2 (single isomer, unassigned; isomer B)
2.9	11	1500	CC1(C)[C@@H]2CC[C@@]1(CS(=O)(=O)N1CCC3(CCc4ccccc43)CC1)[C@@H](NC(=O)C(CCS(C)(=O)=O)c1c[nH]cn1)C2 (stereo in doubt)
